Test results taken from ChEMBL document CHEMBL4270555, “Synthesis and biological evaluation of magnolol derivatives as melatonergic receptor agonists with potential use in depression” (Eur J Med Chem, 2018).
Activity calls are given as the source filed them. No cut-off for these calls is given here.

How the values were obtained:
[1] = biological target: T1, Melatonin receptor type 1B (Homo sapiens, UniProt P49286); test: Agonist activity at human MT2 receptor expressed in HEK293 cells after 24 hrs by Fluo-8 dye-based calcium assay; format: functional, cell-based
T1 sequence (P49286 whole entry): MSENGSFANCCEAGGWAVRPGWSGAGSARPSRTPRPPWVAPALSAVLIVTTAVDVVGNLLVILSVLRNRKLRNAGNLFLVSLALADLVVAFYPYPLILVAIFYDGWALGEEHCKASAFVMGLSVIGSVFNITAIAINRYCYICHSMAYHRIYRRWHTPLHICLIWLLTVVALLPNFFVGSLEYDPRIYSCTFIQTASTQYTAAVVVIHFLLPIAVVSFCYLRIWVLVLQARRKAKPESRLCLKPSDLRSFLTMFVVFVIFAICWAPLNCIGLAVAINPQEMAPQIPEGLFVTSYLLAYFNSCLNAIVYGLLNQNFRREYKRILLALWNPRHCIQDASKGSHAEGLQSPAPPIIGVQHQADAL
Procedure, shortened: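 Fluo-8 calcium flux in HEK293 cells stably expressing human MT1 or MT2, grown in DMEM + 10% FBS at 37 °C, seeded 4×10^4/well and incubated 24 h. Compounds in DMSO/HBSS at several concentrations; fluorescence read at room temperature (ex 485, em 525 nm). Triplicate wells, three independent experiments; EC50 by nonlinear regression.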

[2] = test system: Mus musculus; test: Increase in norepinephrine level in Kunming mouse hypothalamus at 40 mg/kg, po treated for 7 days by HPLC-ECD analysis; format: functional, organism-based
Procedure, shortened: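 Male Kunming mice (18–20 g) given vehicle or 40 mg/kg for 7 days, then killed by cervical dislocation. Frontal cortex, hippocampus, striatum, hypothalamus and thalamus dissected on ice, homogenized in ice-cold 0.2 M perchloric acid with 0.1 mM EDTA, centrifuged 15,000 rpm, 20 min, 4 °C. Supernatant analysed by HPLC-ECD at +0.50 V; phosphate/octanesulfonate mobile phase pH 3.0 with 12% methanol. Levels in ng/g, mean ± SEM.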

[3] = test system: Mus musculus; test: Decrease in dopamine level in Kunming mouse hypothalamus at 40 mg/kg, po treated for 7 days by HPLC-ECD analysis; format: functional, organism-based
Procedure, shortened: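 Male Kunming mice received vehicle or 40 mg/kg for 7 days, then were killed by cervical dislocation and the brain regions dissected on ice. Tissue was homogenized in ice-cold 0.2 M perchloric acid with 0.1 mM EDTA and centrifuged at 15,000 rpm, 20 min, 4 °C. Supernatant was analyzed by HPLC-ECD (+0.50 V; phosphate/octanesulfonate mobile phase, pH 3.0). Results in ng/g, mean ± SEM.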

[4] = test system: Rattus norvegicus; test: Toxicity in Sprague-Dawley rat assessed as change in behaviour at 2000 mg/kg, po measured continuously for first 4 hrs followed by measured every hour for next 24 hrs and at 6 hrs intervals for following 48 hrs post dose; format: organism-based; details: in vivo
Procedure, shortened: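 Followed OECD 425 in adult SD rats (180–220 g), three groups of six. Vehicle control received 0.5% CMC-Na orally; separate male and female groups received 2000 mg/kg orally. Endpoints observed: behaviour, breathing, cutaneous effects, sensory nervous system responses, gastrointestinal effects and deaths.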

[5] = Drug metabolism in Sprague-Dawley rat urine assessed as 5'-(1-hydroxyallyl)-5-propyl-2'-((2S,3R,4S,5S,6R)-3,4,5-trihydroxy-6-(hydroxymethyl)tetrahydro-2H-pyran-2-yloxy)biphenyl-2-yl hydrogen sulfate formation at 100 mg/kg, po by UPLC-IT-TOF-MS analysis; format: ADME, organism-based; details: in vivo
Procedure, shortened: (§1)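 Male/unspecified SD rats (n = 6) housed individually in metabolic cages, dosed orally at 100.0 mg/kg; controls given 0.5% CMC-Na orally. Plasma, urine and faeces collected. LC-IT-TOF-MS on C18 column at 30 °C, formic acid (0.05%) water/acetonitrile gradient 5–100% B over 18 min, 0.2 mL/min; positive and negative ion modes with automatic MS/MS.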

[6] = Drug metabolism in Sprague-Dawley rat feces assessed as 5'-(1-hydroxyallyl)-5-propyl-2'-((2S,3R,4S,5S,6R)-3,4,5-trihydroxy-6-(hydroxymethyl)tetrahydro-2H-pyran-2-yloxy)biphenyl-2-yl hydrogen sulfate formation at 100 mg/kg, po by UPLC-IT-TOF-MS analysis; format: ADME, organism-based; details: in vivo
Procedure, shortened: (§2)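 Rats (n = 6) housed in metabolic cages received 100.0 mg/kg orally; controls received 0.5% CMC-Na. Plasma, urine and faeces were collected and analyzed by LC-IT-TOF-MS on a C18 column at 30 °C. Gradient 5–100% acetonitrile with 0.05% formic acid over 18 min at 0.2 mL/min; positive and negative ion MS/MS.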

[7] = Drug metabolism in Sprague-Dawley rat plasma assessed as 2'-hydroxy-5'-(1-hydroxyallyl)-5-propylbiphenyl-2-yl hydrogen sulfate formation at 100 mg/kg, po by UPLC-IT-TOF-MS analysis; format: ADME, organism-based; details: in vivo; procedure, shortened: as §2
[8] = Drug metabolism in Sprague-Dawley rat plasma assessed as (2S,3S,4S,5R,6S)-3,4,5-trihydroxy-6-(5-(1-hydroxyallyl)-5'-(2-hydroxypropyl)-2'-methoxybiphenyl-2-yloxy)tetrahydro-2H-pyran-2-carboxylic acid formation at 100 mg/kg, po by UPLC-IT-TOF-MS analysis; format: ADME, organism-based; details: in vivo; procedure, shortened: as §2
[9] = Drug metabolism in Sprague-Dawley rat plasma assessed as (2S,3R,4S,5S,6R)-2-(5'-allyl-2'-hydroxy-5-(1-hydroxyallyl)biphenyl-2-yloxy)-6-(hydroxymethyl)tetrahydro-2H-pyran-3,4,5-triol formation at 100 mg/kg, po by UPLC-IT-TOF-MS analysis; format: ADME, organism-based; details: in vivo; procedure, shortened: as §2
[10] = Drug metabolism in Sprague-Dawley rat urine assessed as (2S,3R,4S,5S,6R)-2-(5'-allyl-2'-hydroxy-5-(1-hydroxyallyl)biphenyl-2-yloxy)-6-(hydroxymethyl)tetrahydro-2H-pyran-3,4,5-triol formation at 100 mg/kg, po by UPLC-IT-TOF-MS analysis; format: ADME, organism-based; details: in vivo; procedure, shortened: as §1
[11] = Drug metabolism in Sprague-Dawley rat urine assessed as 5-allyl-5'-(1-hydroxyallyl)-2'-((2S,3R,4S,5S,6R)-3,4,5-trihydroxy-6-(hydroxymethyl)tetrahydro-2H-pyran-2-yloxy)biphenyl-2-yl hydrogen sulfate formation at 100 mg/kg, po by UPLC-IT-TOF-MS analysis; format: ADME, organism-based; details: in vivo; procedure, shortened: as §1
[12] = Drug metabolism in Sprague-Dawley rat feces assessed as 2S,3S,4S,5R,6S)-6-(5,5'-diallyl-2'-((2S,3R,4S,5S,6R)-3,4,5-trihydroxy-6-(hydroxymethyl)tetrahydro-2H-pyran-2-yloxy)biphenyl-2-yloxy)-3,4,5-trihydroxytetrahydro-2H-pyran-2-carboxylic acid formation at 100 mg/kg, po by UPLC-IT-TOF-MS analysis; format: ADME, organism-based; details: in vivo; procedure, shortened: as §2
[13] = Drug metabolism in Sprague-Dawley rat plasma assessed as (2R,2'R,3S,3'S,4S,4'S,5R,5'R,6S,6'S)-6,6'-(5,5'-diallylbiphenyl-2,2'-diyl)bis(oxy)bis(2-(hydroxymethyl)tetrahydro-2H-pyran-3,4,5-triol) formation at 100 mg/kg, po by UPLC-IT-TOF-MS analysis; format: ADME, organism-based; details: in vivo; procedure, shortened: as §2
[14] = Drug metabolism in Sprague-Dawley rat plasma assessed as 5,5'-bis(1-hydroxyallyl)biphenyl-2,2'-diol formation at 100 mg/kg, po by UPLC-IT-TOF-MS analysis; format: ADME, organism-based; details: in vivo; procedure, shortened: as §1
[15] = Drug metabolism in Sprague-Dawley rat plasma assessed as (2S,3R,4S,5S,6R)-2-(5,5'-diallyl-2'-methoxybiphenyl-2-yloxy)-6-(hydroxymethyl)tetrahydro-2H-pyran-3,4,5-triol formation at 100 mg/kg, po by UPLC-IT-TOF-MS analysis; format: ADME, organism-based; details: in vivo; procedure, shortened: as §2

C=CCc1ccc(O)c(-c2cc(CC=C)ccc2O[C@@H]2O[C@H](CO)[C@@H](O)[C@H](O)[C@H]2O)c1
EC50 [1]: 383 µM | Activity [2]: Active | Activity [3]: Active | Activity [4]: Non-Toxic | Drug metabolism [5]: Metabolite_Notdetected | Drug metabolism [6]: Metabolite_Detected | Drug metabolism [7]: Metabolite_Notdetected | Drug metabolism [8]: Metabolite_Notdetected | Drug metabolism [9]: Metabolite_Notdetected | Drug metabolism [10]: Metabolite_Detected | Drug metabolism [11]: Metabolite_Notdetected | Drug metabolism [12]: Metabolite_Detected | Drug metabolism [13]: Metabolite_Notdetected | Drug metabolism [14]: Metabolite_Notdetected | Drug metabolism [15]: Metabolite_Detected
